Assay results taken from article PMC5088453 (ACS Omega, 2016).
Like-named read-outs stand apart in the source and are kept apart here.

Columns and labels:
[1] = at 10 min, 25 mg/kg; ref 39 (Gooyit et al.); cited from earlier work
[2] = tested on: mouse BV-2 microglial cells; conditions: cited from earlier work
[3] = type: in vivo, C57Bl/6J mice; conditions: mice, i.p. 40 mM, 2.5 μL/g BW, 15 min; cerebellum, cortex, striatum, hippocampus
In short: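 Male C57Bl/6J mice, 8 weeks old, n = 3, given 40 mM test compound i.p. Brains were saline-perfused, dissected into regions, flash-frozen and stored at −80 °C. Tissue was homogenized in 3 vol water, then centrifuged 20 min at 4 °C. Supernatant (50 μL) was spiked with L-lysine-d8 internal standard and cleaned by phospholipid-removal SPE. Read-out: C18 UPLC–ESI–MS/MS (MRM), expressed as pmol/mg tissue, mean ± SE.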

[4] = type: in vivo, C57Bl/6J mice; conditions: for FruArg concentration in plasma: mice, i.p. 2.5 μL/g BW of 40 mM FruArg
In short: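 In male C57Bl/6J mice (8 weeks; i.p. 40 mM; n = 3 per time), terminal heparinized blood was taken by cardiac puncture at 15, 30, 60 and 180 min. Plasma was stored at −80 °C. Samples (25 μL plasma plus L-lysine-d8 internal standard) went through phospholipid-removal SPE, then C18 UPLC–MS/MS MRM. Quantitation used a plasma-matrix calibration with 1/x2 weighting. PK parameters came from a fit of the concentration–time curve.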

[5] = Stability of the FruArg stock solution; type: physicochemical; conditions: 200 mM hydroacetate salt in double-distilled water, at 4 °C
[6] = tested on: lipopolysaccharide-induced mouse BV-2 microglial cells; conditions: lipopolysaccharide-induced BV-2 cells, concentration-dependent; cited from earlier work
[7] = mice plasma, i.p. 40 mM, 2.5 μL/g BW

FruArg concentration in brain tissue, all four subregions [3]	clearance (Cl) [4, 7]	elimination rate (k) [4, 7]	half-life (t1/2) [4, 7] [min]	volume distribution (VD) [4, 7]	AUC0→∞ ([4]; mice plasma, i.p. 40 mM, 2.5 μL/g BW, extrapolated to infinity) [µM·min]	clearance (Cl) ([4]; mice plasma, i.p. 40 mM, 2.5 μL/g BW, unit as in Table 2)	FruArg concentration in plasma ([4]; 15 min, average n = 3 ± SE) [µM]	FruArg concentration in plasma ([4]; 30 min, average n = 3 ± SE) [µM]	FruArg concentration in plasma ([4]; 60 min, average n = 3 ± SE) [µM]	FruArg concentration in plasma ([4]; 180 min, plasma LOQ 1 μM)	stability of stock solution [5]	SMILES	concentration in the brain tissue [1] [pmol/mg]	cell viability [2]	nitric oxide (NO) production [6]
–	–	–	–	–	–	–	–	–	–	–	–	O=S(=O)(CC1CS1)c1ccc(Oc2ccccc2)cc1 (stereo not drawn) [SB-3CT]	5.0 ± 0.8	–	–
4–7 pmol/mg tissue	1.8 × 10^–4 L·min	6.91 × 10^–2 min^–1	10.03	2.63 × 10^–3 L	4930	1.8 × 10^–4 L·min^–1	111 ± 3	33 ± 9	5 ± 2	below the LOQ	at least 6 months	N=C(N)NCCC[C@H](NCC(=O)[C@@H](O)[C@H](O)[C@H](O)CO)C(=O)O [FruArg, N-α-(1-deoxy-D-fructos-1-yl)-L-arginine]	–	without affecting the cell viability	suppressing nitric oxide (NO) production
